Five molecules from ChEMBL document CHEMBL1142121, “Triterpenoids from the floral spikes of Betula platyphylla var. japonica and their reversing activity against multidrug-resistant cancer cells” (J Nat Prod, 2007) can be followed below.

The structures appear in SMILES notation. Calls of active or inactive are those of the source. The rule behind the calls is not given here. Bounds are passed on as bounds.

Assay [1] is described as follows: Cytotoxicity against human doxorubicin-resistant K562/Adr cells in presence of 1 uM doxorubicin after 48 hrs by MTT assay. The class given is cell-based. A general note: Tetrazolium dyes change colour on reduction, which living cells bring about.
For assay [2], the system named is KB. As to the kind of experiment: Cytotoxicity against human KB cells after 48 hrs by MTT assay. The class given is cell-based. The essentials: (§1)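 KB and KB-C2 cells grown in DMEM with 10% FBS, with KB-C2 maintained with 2 µg/mL colchicine. 5 × 10^3 cells/well were preincubated 24 h, then exposed 48 h at 37 °C, 5% CO2 to graded concentrations (DMSO final <0.5%). MTT read-out. IC50 was the concentration giving 50% of vehicle-control absorbance. Mean ± SE of 3–4 experiments.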

Assay [3] has as its system MCF7. Nature of the assay: Cytotoxicity against human MCF7 cells after 48 hrs by MTT assay. The class given is cell-based. The following applies: MCF7, 48 h. The essentials: (§2)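 MCF7 or COLO205 cells in RPMI1640 with 10% FBS, seeded at 5 × 10^3 cells and preincubated 24 h. Graded concentrations (DMSO final <0.5%) were then applied for 48 h at 37 °C, 5% CO2. Proliferation read by MTT. IC50 was the concentration halving absorbance versus vehicle-treated controls. Mean ± SE of 3–4 experiments.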

The nature of assay [4]: Cytotoxicity against human colchicine-resistant KBC2 cells in presence of 2.5 uM colchicine after 48 hrs by MTT assay. The following applies: KB-C2, 48 h. The class given is cell-based. The essentials:
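Colchicine-resistant KB-C2 cells, maintained in DMEM/10% FBS with 2 µg/mL colchicine. Seeded at 5 × 10^3 cells/well, preincubated 24 h, then given graded test concentrations (DMSO final <0.5%) together with 2.5 µM colchicine for 48 h at 37 °C, 5% CO2. MTT read-out. IC50 was 50% of vehicle-control absorbance. Mean ± SE, 3–4 experiments.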

Assay [5] relates to COLO 205. Nature of the assay: Cytotoxicity against human COLON205 cells after 48 hrs by MTT assay. It is filed as cell-based. Conditions: COLO 205, 48 h. The essentials:
as §2

Assay [6] can be described thus: Cytotoxicity against human doxorubicin-resistant K562/Adr cells after 48 hrs by MTT assay. The class given is cell-based. The gist of the method:
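Doxorubicin-resistant K562/Adr cells, maintained in RPMI1640/10% FBS containing 0.5 µM doxorubicin. Seeded at 1 × 10^4 cells/well, preincubated 24 h, then incubated 48 h at 37 °C, 5% CO2 with graded test concentrations (DMSO final <0.5%). MTT read-out. IC50 was 50% of vehicle-control absorbance. Mean ± SE, 3–4 experiments.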

Assay [7] concerns K562. Nature of the assay: Cytotoxicity against human K562 cells after 48 hrs by MTT assay. It is filed as cell-based. Conditions: K562, 48 h. The essentials: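 K562 leukemia cells, 1 × 10^4 cells/well in medium with 10% FBS, preincubated 24 h. Test samples were then added at various concentrations (DMSO final <0.5%) for 48 h at 37 °C, 5% CO2. MTT assay. IC50 was 50% absorbance relative to vehicle controls. Mean ± SE from 3–4 experiments.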

A short description of assay [8]: Cytotoxicity against human colchicine-resistant KBC2 cells after 48 hrs by MTT assay. Conditions: KB-C2, 48 h. It is filed as cell-based. The essentials: as §1
Assay [9] has as its system MDR. Nature of the assay: Reversal of MDR against KBC2 cells assessed as reduction in cytotoxicity of colchicine at 5 ug/ml. Conditions: Homo sapiens. It is filed as functional, cell-based.

Consider `CC(C)(O)[C@H]1CC[C@@]2(C)C1CC[C@]1(C)[C@@H]2CC[C@@H]2[C@@]3(C)CCC(=O)C(C)(C)[C@@H]3CC[C@]21C` (stereo partly specified) [HYDROXYHOPANONE], for which the IC50 – broadly, the concentration needed to halve the response being measured – was above 100 µM in assay [1]; above 100 µM in assay [2]; above 100 µM in [3]; above 100 µM in [4]; 77.1 µM in [5]; above 100 µM in [6]. The IC50 in assay [7] and in assay [8] was above 100 µM throughout.
For `COC(=O)CC(=O)O[C@@H]1CC[C@]2(C)[C@H]3C[C@@H](OC(C)=O)[C@@H]4[C@@H]([C@]5(C)CC[C@H](C(C)(C)O)O5)CC[C@@]4(C)[C@]3(C)CC[C@H]2C1(C)C` [METHYL PAPYRIFERATE], the half-maximal inhibitory concentration (IC50) in assay [1] was 10.6 µM; in assay [2], 33.8 µM; in [3], 48.9 µM; in assay [4], 3.7 µM; in assay [5] it was 49.6 µM; in [6] it was 36.8 µM. Moreover, the IC50 in assay [7] came out at 32.6 µM; in assay [8], 31.1 µM. The result in [9] was Active.
Turning to `C=C(C)[C@@H]1CC[C@]2(C)[C@H](CC[C@@H]3[C@@H]([C@]4(C)CC[C@H](C(C)(C)O)O4)CC[C@]32C)[C@@]1(C)CCC(=O)OC` [METHYL SHOREATE], the IC50 in assay [1] amounted to 47.1 µM; in assay [2], 66.6 µM; in assay [3], 59.7 µM; in [4], 20.1 µM; in assay [5] it was 67.7 µM; in [6], 50.9 µM. The IC50 worked out at 45.3 µM in assay [7] and 93.5 µM in assay [8].
Consider `CC(C)(O)[C@H]1CC[C@@](C)([C@H]2CC[C@]3(C)[C@@H]2CC[C@@H]2[C@@]4(C)CCC(=O)C(C)(C)[C@@H]4CC[C@]23C)O1` [OCOTILLONE], for which the IC50 in assay [1] was above 100 µM; in assay [2], above 100 µM; in [3], above 100 µM; in assay [4] it was 64.2 µM; in [5], above 100 µM; in [6], above 100 µM. The IC50 in [7] and in assay [8] was above 100 µM each time.
As to `CC(=O)O[C@@H]1C[C@@H]2[C@@]3(C)CC[C@@H](OC(=O)CC(=O)O)C(C)(C)[C@@H]3CC[C@@]2(C)[C@]2(C)CC[C@H]([C@]3(C)CC[C@H](C(C)(C)O)O3)[C@@H]12` [PAPYRIFERIC ACID], the IC50 in assay [1] turned out to be 34.5 µM; in assay [2] it was 47.8 µM; in assay [3], 71.7 µM; in assay [4], 60.1 µM; in assay [5], 52.2 µM; in [6], 42.5 µM. Further, the IC50 in assay [7] is 47.6 µM; in [8] it was 66 µM.
